Measured values as given in ChEMBL document CHEMBL1158072, “Antioxidative phenolics from the fresh leaves of Ternstroemia japonica” (J Nat Prod, 2006).

What was measured:
[1] = Antioxidant activity assessed as inhibition of hydroxyl radical generation by fluorescence spectroscopy; assay type: functional
Method in brief: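 Test samples in 10% EtOH (final 0.4%) added to 1 mM H2O2 plus 0.2 mM FeSO4 and incubated 37 °C for 5 min. Esterase-treated 2 µM DCHF-DA (in EtOH) then added and fluorescence followed for 30 min at ex 460/em 530 nm. Trolox positive control. IC50 reported as mean ± standard error of triplicate experiments.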

Kidney = assay: Antioxidant activity assessed as inhibition of total reactive oxygen species generation in Wistar rat kidney by 2',7'-dichlorofluorescein based fluorescence spectroscopy; assay type: functional, tissue-based
Method in brief: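 Rat kidney homogenate (postmicrosomal fraction) from freshly killed male Wistar rats, 150-200 g, mixed with samples in 10% EtOH (final 0.4%). DCHF-DA (12.5 mM, in EtOH, final 0.2%) added in 50 mM phosphate buffer pH 7.4 and incubated 37 °C for 30 min. DCF fluorescence read at ex 460/em 530 nm. Trolox positive control. IC50 reported as mean ± standard error, triplicate.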

[2] = Antioxidant activity assessed as peroxynitrite scavenging activity by fluorescence spectroscopy; assay type: functional
Method in brief: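 Authentic peroxynitrite oxidation of dihydrorhodamine 123 (final 5 µM) in N2-purged buffer of 90 mM NaCl, 50 mM Na3PO4, 5 mM KCl and 100 µM DTPA, pH 7.4. Fluorescence read 5 min after treatment with and without ONOO- at ex 480/em 530 nm. Signal taken as final minus background. DL-penicillamine positive control. IC50 reported as mean ± standard error, n = 3.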

Row | IC50 [1] [µM] | IC50 (Kidney) [µM] | IC50 [2] [µM] | Structure (SMILES)
1 | 2.83 | 29.5 |  | Cc1c(C)c2c(c(C)c1O)CCC(C)(C(=O)O)O2 (configuration not stated) [TROLOX]
2 | 6.5 | 66.9 | 3.85 | O=C(Cc1ccc(O)c(O)c1)OC[C@H]1O[C@@H](OCCc2ccc(O)c(O)c2)[C@H](O)[C@@H](O)[C@@H]1O [TERNSTROSIDE D]
3 | 3.26 | 33.3 | 1.14 | O=C(Cc1ccc(O)c(O)c1)O[C@@H]1[C@@H](O)[C@H](OCCc2ccc(O)c(O)c2)O[C@H](CO)[C@H]1O [TERNSTROSIDE C]
4 | 4.21 | 45.4 | 1.54 | O=C(Cc1ccc(O)c(O)c1)O[C@H]1[C@H](OCCc2cc(O)c(O)cc2O)O[C@H](CO)[C@@H](O)[C@@H]1O
5 | 3.41 | 39.3 | 1.69 | O=C(Cc1ccc(O)c(O)c1)O[C@H]1[C@H](OCCc2ccc(O)c(O)c2)O[C@H](CO)[C@@H](O)[C@@H]1O [TERNSTROSIDE A]
6 |  |  | 1.05 | CC(C)(S)C(N)C(=O)O (racemic) [DL-PENICILLAMINE]
7 | 4.72 | 55 | 2.56 | O=C(Cc1ccc(O)c(O)c1)O[C@H]1[C@H](OCCc2ccc(O)cc2)O[C@H](CO)[C@@H](O)[C@@H]1O [TERNSTROSIDE E]
8 | 4.66 | 62.5 | 2.36 | O=C(Cc1ccc(O)cc1)O[C@H]1[C@H](OCCc2ccc(O)c(O)c2)O[C@H](CO)[C@@H](O)[C@@H]1O [TERNSTROSIDE B]
9 | 5.28 | 82.2 | 13.5 | O=c1c(O[C@@H]2O[C@H](CO)[C@@H](O)[C@H](O)[C@H]2O[C@@H]2OC[C@@H](O)[C@H](O)[C@H]2O)c(-c2ccc(O[C@@H]3O[C@H](CO)[C@@H](O)[C@H](O)[C@H]3O)cc2)oc2cc(O)cc(O)c12

Row | Structure (SMILES) | IC50 [1] [µM] | IC50 (Kidney) [µM] | IC50 [2] [µM]
10 | O=c1c(O)c(-c2ccc(O)c(O)c2)oc2cc(O)cc(O)c12 [QUERCETIN] | 2.39 | 29.1 | 1.38
